The nature of data set [1]: Solubility during SEC isolation in aCSF. It is filed as physicochemical. The note with it: SEC isolation on Superdex 75 in aCSF pH 7.8. The essentials:
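It stood 30 min–4 h at room temperature and was spun at 18,000g. Supernatant ran on a BSA-coated Superdex 75 column in aCSF at 0.5 mL min−1, A280 monitored, with fractions kept on ice.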

The test system of a further data set is primary murine microglia. Description: Microglial uptake by confocal fluorescence microscopy. As to conditions: for uptake by primary microglia, unlabeled Aβ42: immunostained with AF488-conjugated secondary antibody. Type of data set: cell-based, murine (C57BL/6). The gist of the method: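 Microglia in glass-bottom dishes in serum- and GM-CSF-free medium at 37 °C. Conditions: 10 µM AF488-Aβ42 over time; various concentrations for 10 min; 5 µM labeled (imaged directly) or unlabeled Aβ42 (Ab9 1:5000, NL493 secondary). Fixed in 3.7% formaldehyde, DAPI, 40X confocal at fixed settings. ImageJ gave background-corrected cell fluorescence, or integrated density per nucleus. Two or three experiments.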

For data set [2] the following is noted: particularly at physiological pH; ref Jungbauer, et al., 2009; cited from earlier work.

Like-named read-outs stand apart in the source and are kept apart here.

Regarding “AF488-Aβ42 monomers: Aβ42 monomers labeled at primary amines with Alexa Fluor 488 TFP ester, isolated by SEC”, the solubility result in data set [1] is “solubility issues were not encountered”. In addition, the “uptake by primary microglia, AF488-labeled Aβ42” value in the data set with primary murine microglia (5 µM, imaged directly) is recorded as “not taken up readily”. Further, the “internalization by microglia (confocal)” value in the data set on primary murine microglia (10 µM, 37 °C, time course, 40X confocal, ImageJ quantitation) is recorded as “Much lower levels”. As to “AF488-N-terminal-labeled Aβ42: N-terminally AF488-labeled Aβ42 of Jungbauer et al., 2009”, in data set [2], the solubility result is “limited solubility”. “unlabeled Aβ42 monomers: Aβ1–42 monomers isolated by SEC in aCSF”: the “uptake by primary microglia, unlabeled Aβ42” value in the data set on primary murine microglia (5 µM) is “not taken up readily”. Consider “unlabeled Aβ42 protofibrils: Aβ1–42 soluble protofibrils formed in aCSF and isolated by SEC”, for which the “uptake by primary microglia, unlabeled Aβ42” value with primary murine microglia (5 µM) was “rapid and extensive”.

Values taken from publication PMC5018462 (Brain research, 2016).
